These results are taken from ChEMBL document CHEMBL1287651, “Synthesis and in vitro antibacterial activity of fluoroquinolone derivatives containing 3-(N'-alkoxycarbamimidoyl)-4-(alkoxyimino) pyrrolidines” (2010).

≈ marks a conversion by molar mass, not a printed value.

As usually defined, the MIC is the least concentration at which growth counts as inhibited. Low values mean greater potency, high ones weaker potency.

Holding throughout (assay type): functional
Assay [1] relates to Staphylococcus epidermidis. The assay can be described thus: Antibacterial activity against methicillin-sensitive Staphylococcus epidermidis 09-6 after 18 to 24 hrs by twofold serial dilution method. A digest of the protocol: (§1)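 Standard twofold serial agar dilution method on agar media for MIC determination. Screened against representative Gram-positive and Gram-negative strains. Levofloxacin and GMFX served as control drugs.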

Assay [2] deals with Staphylococcus aureus. The assay can be described thus: Antibacterial activity against methicillin-sensitive Staphylococcus aureus 08-2 after 18 to 24 hrs by twofold serial dilution method. A digest of the protocol: as §1
In assay [3] the test system is Pseudomonas aeruginosa. The assay can be described thus: Antibacterial activity against Pseudomonas aeruginosa 09-33 after 18 to 24 hrs by twofold serial dilution method. A digest of the protocol:
(§2)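 MIC determined by the standard twofold serial dilution method on agar media, screening against Gram-positive and Gram-negative strains. Levofloxacin and gemifloxacin were run alongside as reference drugs.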

In assay [4] the test system is Streptococcus pneumoniae. Kind of assay: Antibacterial activity against Streptococcus pneumoniae 08-4 after 18 to 24 hrs by twofold serial dilution method. A digest of the protocol:
as §2

For assay [5], the system named is Staphylococcus epidermidis. The assay can be described thus: Antibacterial activity against methicillin-sensitive Staphylococcus epidermidis 09-3 after 18 to 24 hrs by twofold serial dilution method. A digest of the protocol:
as §1

Assay [6] relates to Escherichia coli. Kind of assay: Antibacterial activity against Escherichia coli ATCC 25922 after 18 to 24 hrs by twofold serial dilution method. A digest of the protocol:
as §2

Assay [7] concerns Klebsiella pneumoniae. Kind of assay: Antibacterial activity against Klebsiella pneumoniae 09-22 after 18 to 24 hrs by twofold serial dilution method. A digest of the protocol:
as §2

Assay [8] concerns Enterococcus faecalis. The assay can be described thus: Antibacterial activity against Enterococcus faecalis 08-12 after 18 to 24 hrs by twofold serial dilution method. In short, it runs like this:
as §2

For assay [9], the system named is Staphylococcus epidermidis. The assay can be described thus: Antibacterial activity against methicillin-resistant Staphylococcus epidermidis 09-4 after 18 to 24 hrs by twofold serial dilution method. In short, it runs like this: as §1
Assay [10] deals with Pseudomonas aeruginosa. Kind of assay: Antibacterial activity against Pseudomonas aeruginosa 09-34 after 18 to 24 hrs by twofold serial dilution method. A digest of the protocol:
as §2

In assay [11] the test system is Klebsiella pneumoniae. Kind of assay: Antibacterial activity against Klebsiella pneumoniae 09-21 after 18 to 24 hrs by twofold serial dilution method. In short, it runs like this:
as §2

The test system of assay [12] is Pseudomonas aeruginosa. The assay can be described thus: Antibacterial activity against Pseudomonas aeruginosa 09-32 after 18 to 24 hrs by twofold serial dilution method. A digest of the protocol:
as §2

In assay [13] the test system is Enterococcus faecium. Kind of assay: Antibacterial activity against Enterococcus faecium 08-7 after 18 to 24 hrs by twofold serial dilution method. A digest of the protocol:
as §2

In assay [14] the test system is Enterococcus faecium. Kind of assay: Antibacterial activity against Enterococcus faecium 08-2 after 18 to 24 hrs by twofold serial dilution method. A digest of the protocol:
as §2

The test system of assay [15] is Escherichia coli. Kind of assay: Antibacterial activity against Escherichia coli 08-21 after 18 to 24 hrs by twofold serial dilution method. In short, it runs like this:
as §2

Assay [16] deals with Klebsiella pneumoniae. The assay can be described thus: Antibacterial activity against Klebsiella pneumoniae 09-23 after 18 to 24 hrs by twofold serial dilution method. A digest of the protocol: as §2
The test system of assay [17] is Enterococcus faecalis. The assay can be described thus: Antibacterial activity against Enterococcus faecalis 08-10 after 18 to 24 hrs by twofold serial dilution method. A digest of the protocol: as §2
Assay [18] concerns Staphylococcus epidermidis. Kind of assay: Antibacterial activity against methicillin-resistant Staphylococcus epidermidis 09-2 after 18 to 24 hrs by twofold serial dilution method. A digest of the protocol:
as §1

Assay [19] concerns Streptococcus pneumoniae. Kind of assay: Antibacterial activity against Streptococcus pneumoniae 08-2 after 18 to 24 hrs by twofold serial dilution method. A digest of the protocol:
as §2

Assay [20] has as its system Staphylococcus aureus. Kind of assay: Antibacterial activity against methicillin-resistant Staphylococcus aureus 08-1 after 18 to 24 hrs by twofold serial dilution method. In short, it runs like this:
as §1

For assay [21], the system named is Staphylococcus epidermidis. The assay can be described thus: Antibacterial activity against methicillin-resistant Staphylococcus epidermidis 09-3 after 18 to 24 hrs by twofold serial dilution method. A digest of the protocol:
as §1

In assay [22] the test system is Pseudomonas aeruginosa. The assay can be described thus: Antibacterial activity against Pseudomonas aeruginosa ATCC 27853 after 18 to 24 hrs by twofold serial dilution method. A digest of the protocol:
as §2

The test system of assay [23] is Pseudomonas aeruginosa. Kind of assay: Antibacterial activity against Pseudomonas aeruginosa 09-35 after 18 to 24 hrs by twofold serial dilution method. A digest of the protocol:
as §2

For assay [24], the system named is Staphylococcus aureus. Kind of assay: Antibacterial activity against Staphylococcus aureus ATCC […] after 18 to 24 hrs by twofold serial dilution method. A digest of the protocol: as §2
Assay [25] deals with Escherichia coli. Kind of assay: Antibacterial activity against Escherichia coli 08-22 after 18 to 24 hrs by twofold serial dilution method. A digest of the protocol:
as §2

As to `CCO/N=C(/N)C1CN(c2c(F)cc3c(=O)c(C(=O)O)cn(CC)c3c2F)C/C1=N\OC` (stereo not given), the MIC in [1] was 0.25 µg/mL (≈ 0.554 µM); with Staphylococcus aureus [2], 0.25 µg/mL (≈ 0.554 µM); in the assay on Pseudomonas aeruginosa [3], above 128 µg/mL; in the assay on Streptococcus pneumoniae [4] it was 0.5 µg/mL (≈ 1.11 µM); in assay [5], 0.25 µg/mL (≈ 0.554 µM); in the assay with Escherichia coli [6], above 128 µg/mL. Also, the MIC against Klebsiella pneumoniae [7] is 1 µg/mL (≈ 2.22 µM); against Enterococcus faecalis [8] it was above 128 µg/mL; in assay [9], 0.125 µg/mL (≈ 0.277 µM); in the assay with Pseudomonas aeruginosa [10], above 128 µg/mL; in the assay with Klebsiella pneumoniae [11], above 128 µg/mL; in the assay on Pseudomonas aeruginosa [12], above 128 µg/mL. The MIC against Enterococcus faecium [13] is above 128 µg/mL; against Enterococcus faecium [14], above 128 µg/mL; in the assay on Escherichia coli [15], above 128 µg/mL; against Klebsiella pneumoniae [16] it was above 128 µg/mL; against Enterococcus faecalis [17] it was above 128 µg/mL; in assay [18] it was 0.5 µg/mL (≈ 1.11 µM). Also, the minimum inhibitory concentration (MIC) against Streptococcus pneumoniae [19] is 16 µg/mL (≈ 35.4 µM); against Staphylococcus aureus [20] it was 0.25 µg/mL (≈ 0.554 µM); in [21], 0.125 µg/mL (≈ 0.277 µM); with Pseudomonas aeruginosa [22] it was above 128 µg/mL; in the assay on Pseudomonas aeruginosa [23], above 128 µg/mL; with Staphylococcus aureus [24], 0.125 µg/mL (≈ 0.277 µM). In addition, the MIC in the assay with Escherichia coli [25] is above 128 µg/mL.

With `CCO/N=C1\CN(c2nc3c(cc2F)c(=O)c(C(=O)O)cn3-c2ccc(F)cc2F)CC1/C(N)=N\OC` (stereo not given), the minimal inhibitory concentration (MIC) in [1] was 0.25 µg/mL (≈ 0.482 µM); in the assay on Staphylococcus aureus [2], 0.25 µg/mL (≈ 0.482 µM); against Pseudomonas aeruginosa [3], above 128 µg/mL; in the assay with Streptococcus pneumoniae [4] it was 32 µg/mL (≈ 61.7 µM); in assay [5] it was 0.125 µg/mL (≈ 0.241 µM); with Escherichia coli [6], 128 µg/mL (≈ 247 µM). For the same molecule, the minimal inhibitory concentration (MIC) is 32 µg/mL (≈ 61.7 µM) with Klebsiella pneumoniae [7]; above 128 µg/mL in the assay with Enterococcus faecalis [8]; 0.25 µg/mL (≈ 0.482 µM) in [9]; above 128 µg/mL with Pseudomonas aeruginosa [10]; 0.25 µg/mL (≈ 0.482 µM) with Klebsiella pneumoniae [11]; above 128 µg/mL with Pseudomonas aeruginosa [12]. Besides, the minimal inhibitory concentration (MIC) in the assay with Enterococcus faecium [13] was above 128 µg/mL; in the assay with Enterococcus faecium [14] it was above 128 µg/mL; against Escherichia coli [15] it was above 128 µg/mL; against Klebsiella pneumoniae [16] it was 32 µg/mL (≈ 61.7 µM); in the assay with Enterococcus faecalis [17], above 128 µg/mL; in assay [18], 0.125 µg/mL (≈ 0.241 µM). In addition, the MIC is 32 µg/mL (≈ 61.7 µM) with Streptococcus pneumoniae [19]; 0.25 µg/mL (≈ 0.482 µM) with Staphylococcus aureus [20]; 0.25 µg/mL (≈ 0.482 µM) in assay [21]; 32 µg/mL (≈ 61.7 µM) against Pseudomonas aeruginosa [22]; above 128 µg/mL against Pseudomonas aeruginosa [23]; 0.25 µg/mL (≈ 0.482 µM) against Staphylococcus aureus [24]. In the assay with Escherichia coli [25], this molecule came in with an MIC above 128 µg/mL.

Take `CCO/N=C1\CN(c2c(F)cc3c(=O)c(C(=O)O)cn(CC)c3c2F)CC1/C(N)=N\OCC` (stereo not given): the MIC (in assay [1]; in the assay on Staphylococcus aureus [2]; in the assay with Pseudomonas aeruginosa [3]; in the assay on Streptococcus pneumoniae [4]; in [5]; against Escherichia coli [6]) was above 128 µg/mL each time. The MIC (against Klebsiella pneumoniae [7]; against Enterococcus faecalis [8]; in assay [9]; with Pseudomonas aeruginosa [10]; in the assay with Klebsiella pneumoniae [11]; in the assay with Pseudomonas aeruginosa [12]) was above 128 µg/mL throughout. In addition, the minimum inhibitory concentration (MIC) (in the assay with Enterococcus faecium [13]; with Enterococcus faecium [14]; with Escherichia coli [15]; in the assay with Klebsiella pneumoniae [16]; in the assay with Enterococcus faecalis [17]; in assay [18]) was above 128 µg/mL in each case. For the same molecule, the MIC was above 128 µg/mL in the assay with Streptococcus pneumoniae [19]; above 128 µg/mL with Staphylococcus aureus [20]; above 128 µg/mL against Pseudomonas aeruginosa [22]; above 128 µg/mL against Pseudomonas aeruginosa [23]; 8 µg/mL (≈ 17.2 µM) against Staphylococcus aureus [24]; above 128 µg/mL against Escherichia coli [25].

For the molecule `C[C@H]1COc2c(N3CCN(C)CC3)c(F)cc3c(=O)c(C(=O)O)cn1c23.C[C@H]1COc2c(N3CCN(C)CC3)c(F)cc3c(=O)c(C(=O)O)cn1c23.O` [LEVOFLOXACIN], the minimal inhibitory concentration (MIC) in assay [1] was 2 µg/mL; against Staphylococcus aureus [2], 0.06 µg/mL; in assay [5], 0.125 µg/mL; in the assay with Escherichia coli [6], 0.125 µg/mL; with Klebsiella pneumoniae [7] it was 16 µg/mL; in the assay on Enterococcus faecalis [8], 4 µg/mL. The MIC in assay [9] is 0.25 µg/mL; in the assay with Klebsiella pneumoniae [11], 8 µg/mL; in the assay with Pseudomonas aeruginosa [12] it was 16 µg/mL; in the assay with Enterococcus faecium [13] it was 2 µg/mL; against Enterococcus faecium [14], 8 µg/mL; in the assay with Escherichia coli [15], 16 µg/mL. For the same molecule, the minimal inhibitory concentration (MIC) came out at 8 µg/mL in the assay with Klebsiella pneumoniae [16]; 8 µg/mL in the assay on Enterococcus faecalis [17]; 0.25 µg/mL in assay [18]; 0.125 µg/mL against Staphylococcus aureus [20]; 0.25 µg/mL in assay [21]; 0.5 µg/mL in the assay on Pseudomonas aeruginosa [22]. For the same molecule, the results for the MIC in the assay with Pseudomonas aeruginosa [23], in the assay with Staphylococcus aureus [24] and in the assay with Escherichia coli [25] were 0.25 µg/mL, 0.06 µg/mL and 16 µg/mL, respectively.
